# According to ChEMBL document CHEMBL1125520, “Improved brain delivery of AZT using a glycosyl phosphotriester prodrug” (1992):
# Experiments:
# Mus musculus [1] = test: In Vivo detection in Mice plasma after oral administration of 58.33 mg/kg detected in the form of AZT after 1 hr; format: functional, organism-based; parameters: dose 58.33 mg/kg
# Mus musculus [2] = test: In Vivo detection in Mice plasma after oral administration of 58.33 mg/kg detected in the form of AZT 5`-P after 8 hr; format: functional, organism-based; parameters: dose 58.33 mg/kg
# Mus musculus [3] = test: In Vivo detection in Mice plasma after oral administration of 20 mg/kg detected in the form of AZT phosphodiester 2 after 0.5 hr; format: functional, organism-based; parameters: dose 20 mg/kg
# Mus musculus [4] = test: In Vivo detection of total AZT in Mice plasma after oral administration of 58.33 mg/kg after 2 hr; format: functional, organism-based; parameters: dose 58.33 mg/kg
# Outline: (§1)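 Male Swiss mice (18–20 g, six weeks old) given the test substance or vehicle ([…]) by gavage as a 3 mM solution (1.5 µmol/mouse). Aortic blood was collected into heparinized tubes at 0.5–48 h and centrifuged at 13000g for 10 min. Plasma was stored at -22 °C and analysed by HPLC. Three mice were used per time point, in triplicate. Values were not corrected for recovery.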
# Mus musculus [5] = test: In Vivo detection of total AZT in Mice plasma after oral administration of 58.33 mg/kg after 4 hr; format: functional, organism-based; parameters: dose 58.33 mg/kg; outline: as §1
# Mus musculus [6] = species: Mus musculus; test: Concentration of external nucleoside in mouse brain; format: functional
# Outline: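 Crude synaptosomes from three mouse brains were prepared by Gray–Whittaker homogenization in 10% sucrose buffered with 5 mM Tris-HCl, pH 7.4. The 7000g pellet was resuspended and incubated with each nucleoside at 3 mM for 15 min at 37 °C, stopped by cold 10-fold dilution and washed twice. Internal nucleoside was extracted in acetonitrile–water (3:1) and measured by HPLC.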
# Mus musculus [7] = test: In Vivo detection in Mice plasma after oral administration of 58.33 mg/kg detected in the form of AZT phosphodiester 3 after 1 hr; format: functional, organism-based; parameters: dose 58.33 mg/kg; outline: as §1
# Mus musculus [8] = test: In Vivo detection in Mice brains after oral administration of 58.33 mg/kg detected in the form of AZT after 8 hr; format: functional
# Mus musculus [9] = test: In Vivo detection in Mice brains after oral administration of 41.63 mg/kg detected in the form of AZT phosphodiester 2 after 24 hr; format: functional
# Mus musculus [10] = test: In Vivo detection in Mice plasma after oral administration of 41.63 mg/kg detected in the form of AZT after 48 hr; format: functional, organism-based; parameters: dose 41.63 mg/kg
# Mus musculus [11] = test: In Vivo detection of total AZT in Mice plasma after oral administration of 41.63 mg/kg after 1 hr; format: functional, organism-based; parameters: dose 41.63 mg/kg; outline: as §1
# Mus musculus [12] = test: In Vivo detection in Mice brains after oral administration of 41.63 mg/kg detected in the form of AZT 5`-P after 24 hr; format: functional
# Mus musculus [13] = test: In Vivo detection of total AZT in Mice brains after oral administration of 41.63 mg/kg after 48 hr; format: functional
# Outline: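 Male Swiss mice (18–20 g) dosed orally with a 3 mM solution in […] vehicle; decapitated at 0.5–48 h. Brains were homogenized in acetonitrile-water (3:1), centrifuged at 6000g for 40 min at 4 °C, lyophilized, redissolved in water and filtered (0.45 µm). Reversed-phase C18 column-switching HPLC with diode-array detection; standard spiking; vehicle-fed controls. Three mice per point, triplicates.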
# Mus musculus [14] = test: In Vivo detection in Mice plasma after oral administration of 41.63 mg/kg detected in the form of AZT 5`-P after 0.5 hr; format: functional, organism-based; parameters: dose 41.63 mg/kg
Compound,Plasma content (Mus musculus [1]),Plasma content (Mus musculus [2]),Plasma content (Mus musculus [3]),Plasma content (Mus musculus [4]),Plasma content (Mus musculus [5]),External nucleoside (Mus musculus [6]),Plasma content (Mus musculus [7]),Brain content (Mus musculus [8]),Brain content (Mus musculus [9]),Plasma content (Mus musculus [10]),Plasma content (Mus musculus [11]),Brain content (Mus musculus [12]),Brain content (Mus musculus [13]),Plasma content (Mus musculus [14])
CCCCCCCCCCCCCCCCOP(=O)(OCCO[C@H]1O[C@H](CO)[C@@H](O)[C@H](O)[C@@H]1O)OCC1OC(n2cc(C)c(=O)[nH]c2=O)CC1N=[N+]=[N-] (some centres undefined),1.3 nM ml-1,17.7 nM ml-1,0 nM ml-1,5.4 nM ml-1,5.3 nM ml-1,9100 nM/g,0 nM ml-1,2 nmol/g,,,,,,
Cc1cn([C@H]2C[C@H](N=[N+]=[N-])[C@@H](COP(=O)(O)OCCO[C@H]3O[C@H](CO)[C@@H](O)[C@H](O)[C@@H]3O)O2)c(=O)[nH]c1=O,,,,,,,,,4.5 nM ml-1,0 nM ml-1,43.5 nM ml-1,56.5 nmol/g,51.8 nM ml-1,20.4 nM ml-1
